Data: ChEMBL document CHEMBL1122504, “Heterocyclic Quinones. 4. A new highly cytotoxic drug: 6,7-bis(1-aziridinyl)-5,8-quinazolinedione” (1983)

Experiments:
B16 [1] = assay: Median survival time of […] melanocarcinoma cell line after a dose of 2.5 mg/kg administered intraperitoneally on Q01Dx01 treatment schedule; type: functional, Mus musculus; conditions: route intraperitoneal
Summary of the method: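 B16 melanocarcinoma: C57Bl/6 mice implanted sc with cell suspension on day 0; single ip dose in 0.15 M NaCl saline given on day 1. Median survival time was recorded in days, with toxicity taken as survivors on day 5. T/C% = treated MST/control MST × 100; >125% is considered significant.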

L1210 [2] = assay: Number of survivors of L1210 cell line on day 5/ number of treated mice at a dose of 2ip injection of 10 mg/kg on Q01Dx02 treatment schedule; 10/10; type: functional, Mus musculus
Salmonella typhimurium [3] = assay: Mutagenesis test was performed at 0.7 uM concentration in Salmonella Typhimurium TA 98; type: functional, Salmonella enterica subsp. enterica serovar Typhimurium
Summary of the method: (§1)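 Salmonella typhimurium his auxotrophs TA98 and TA100 were tested by liquid suspension without metabolic activation. Overnight Oxoid nutrient broth cultures were subcultured, grown 2 h, then exposed to drug for 5 h. Cells were washed, resuspended to A650 2.50, and plated in top agar (0.6% agar, 0.6% NaCl). His+ revertants per plate were counted after 48 h at 37 °C; values are means of three assays.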

B16 [4] = assay: Number of survivors of B16 melanocarcinoma cell line on day 5/ number of treated mice at a dose of 1 ip injection of 10 mg/kg on Q01Dx01 treatment schedule; 10/10; type: functional, Mus musculus; conditions: route intraperitoneal
P388 [5] = assay: Median survival time of P388 lymphocytic leukemia cell line after a dose of 10 mg/kg administered intraperitoneally on Q01Dx05 treatment schedule; type: functional, Mus musculus; conditions: route intraperitoneal
Summary of the method: (§2)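 P388 leukaemia: DBA/2 mice inoculated with 10^6 cells on day 0; treatment began day 1 at the stated route and schedule. Drug was dissolved in 0.15 M NaCl saline. The read-out was median survival time (MST, days), with toxicity taken as survivors on day 5. T/C% = treated MST/control MST × 100; ≥125% is considered significant.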

P388 [6] = assay: Median survival time of P388 lymphocytic leukemia cell line after a dose of 2.5 mg/kg administered intraperitoneally on Q01Dx09 treatment schedule; type: functional, Mus musculus; conditions: route intraperitoneal; summary of the method: as §2
P388 [7] = assay: Number of survivors of P388 lymphocytic leukemia cell line on day 5/ number of treated mice at a dose of 1 i.p. injection of 10 mg/kg on Q01Dx01 treatment schedule; 10/10; type: functional, Mus musculus; conditions: route intraperitoneal
L1210 [8] = assay: Number of survivors of L1210 cell line on day 5/ number of treated mice at a dose of 1 i.p. injection of 10 mg/kg on Q01Dx01 treatment schedule; 10/10; type: functional, Mus musculus; conditions: route intraperitoneal
Salmonella typhimurium [9] = assay: Mutagenesis test was performed at 40 uM concentration in Salmonella Typhimurium TA 100; type: functional, Salmonella enterica subsp. enterica serovar Typhimurium; summary of the method: as §1
L1210 [10] = assay: Number of survivors of L1210 cell line on day 5/ number of treated mice at a dose of 2 ip injection of 15 mg/kg on Q01Dx02 treatment schedule; 10/10; type: functional, Mus musculus; conditions: route intraperitoneal
Salmonella typhimurium [11] = assay: Mutagenesis test was performed at 0.3 uM concentration in Salmonella Typhimurium TA 100; type: functional, Salmonella enterica subsp. enterica serovar Typhimurium; summary of the method: as §1
P388 [12] = assay: MST of treated animal over control when administered at a dose of 10 mg/kg intraperitoneally on Q04Dx03 treatment schedule; type: functional, Mus musculus; conditions: route intraperitoneal; summary of the method: as §2
P388 [13] = assay: Number of survivors of P388 lymphocytic leukemia cell line on day 5/ number of treated mice at a dose of 9 ip injection of 5 mg/kg on Q01Dx09 treatment schedule; 10/10; type: functional, Mus musculus; conditions: route intraperitoneal
P388 [14] = assay: Number of survivors of P388 lymphocytic leukemia cell line on day 5/ number of treated mice at a dose of 1 i.v. injection of 2.5 mg/kg on Q01Dx01 treatment schedule; 9/10; type: functional, Mus musculus; conditions: route intravenous
L1210 [15] = assay: Number of survivors of L1210 cell line on day 5/ number of treated mice at a dose of 5ip injection of 5 mg/kg on Q01Dx05 treatment schedule; 10/10; type: functional, Mus musculus
Salmonella typhimurium [16] = assay: Mutagenesis test was performed at 10 uM concentration in Salmonella Typhimurium TA 98; type: functional, Salmonella enterica subsp. enterica serovar Typhimurium; summary of the method: as §1
Sarcoma-180 [17] = assay: Median survival time of sarcoma 180 cell line after a dose of 20 mg/kg administered intraperitoneally on Q01Dx01 treatment schedule; type: functional, Mus musculus; conditions: route intraperitoneal
Summary of the method: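 Sarcoma 180 was inoculated ip in Swiss mice (10^6 cells, day 0), and drug was given ip in 0.15 M NaCl saline. Median survival time was recorded in days; antitumor activity was expressed as treated MST over control MST ×100, significant above 125%.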

B16 [18] = assay: Number of survivors of B16 melanocarcinoma cell line on day 5/ number of treated mice at a dose of 1 ip injection of 2.5 mg/kg on Q01Dx01 treatment schedule; 10/10; type: functional, Mus musculus; conditions: route intraperitoneal
P388 [19] = assay: Number of survivors of P388 lymphocytic leukemia cell line on day 5/ number of treated mice at a dose of 9 ip injection of 2.5 mg/kg on Q01Dx09 treatment schedule; 10/10; type: functional, Mus musculus; conditions: route intraperitoneal
Sarcoma-180 [20] = assay: Number of survivors of sarcoma 180 cell line on day 5/ number of treated mice at a dose of 1 ip injection of 10 mg/kg on Q01Dx01 treatment schedule; 10/10; type: functional, Mus musculus; conditions: route intraperitoneal
L1210 [21] = assay: Median survival time of L1210 cell line after a dose of 10 mg/kg administered intraperitoneally on Q01Dx02 treatment schedule; type: functional, Mus musculus; conditions: route intraperitoneal
Summary of the method: (§3)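 L1210 leukaemia: DBA/2 mice inoculated ip with 10^5 cells on day 0, with ip drug in 0.15 M NaCl saline on the stated schedule. The read-out was median survival time in days, with toxicity taken as survivors on day 5. T/C% = treated MST/control MST × 100; >125% is considered significant.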

P388 [22] = assay: Number of survivors of P388 lymphocytic leukemia cell line on day 5/ number of treated mice at a dose of 7po injection of 20 mg/kg on Q01Dx07 treatment schedule; 10/10; type: functional, Mus musculus
P388 [23] = assay: Number of survivors of P388 lymphocytic leukemia cell line on day 5/ number of treated mice at a dose of 5 ip injection of 5 mg/kg on Q01Dx05 treatment schedule; 10/10; type: functional, Mus musculus; conditions: route intraperitoneal
L1210 [24] = assay: Median survival time of L1210 cell line after a dose of 10 mg/kg administered intraperitoneally on Q01Dx01 treatment schedule; type: functional, Mus musculus; conditions: route intraperitoneal; summary of the method: as §3
L1210 [25] = assay: MST of treated animal over control when administered at a dose of 2.5 mg/kg intraperitoneally on Q01Dx09 treatment schedule in L1210 cell lines; type: functional, Mus musculus; conditions: route intraperitoneal; summary of the method: as §3
P388 [26] = assay: MST of treated animal over control when administered at a dose of 10 mg/kg intraperitoneally on Q01Dx01 treatment schedule; type: functional, Mus musculus; conditions: route intraperitoneal; summary of the method: as §2
P388 [27] = assay: MST of treated animal over control when administered at a dose of 5 mg/kg intravenously on Q01Dx01 treatment schedule; type: functional, Mus musculus; conditions: route intravenous; summary of the method: as §2
L1210 [28] = assay: MST of treated animal over control when administered at a dose of 5 mg/kg intraperitoneally on Q01Dx09 treatment schedule in L1210 cell lines; type: functional, Mus musculus; conditions: route intraperitoneal; summary of the method: as §3

O=C1C(N2CC2)=C(N2CC2)C(=O)c2ncncc21
MST (B16 [1]): 15.7 days | Toxicity Survivors (L1210 [2]): 10 | Revertants/plate (Salmonella typhimurium [3]): 101 | Toxicity Survivors (B16 [4]): 10 | MST (P388 [5]): 10.4 days | MST (P388 [6]): 10.4 days | Toxicity Survivors (P388 [7]): 10 | Toxicity Survivors (L1210 [8]): 10 | Revertants/plate (Salmonella typhimurium [9]): 461 | Toxicity Survivors (L1210 [10]): 10 | Revertants/plate (Salmonella typhimurium [11]): 76 | T/C (P388 [12]): 132% | Toxicity Survivors (P388 [13]): 10 | Toxicity Survivors (P388 [14]): 9 | Toxicity Survivors (L1210 [15]): 10 | Revertants/plate (Salmonella typhimurium [16]): 89 | MST (Sarcoma-180 [17]): 19 days | Toxicity Survivors (B16 [18]): 10 | Toxicity Survivors (P388 [19]): 10 | Toxicity Survivors (Sarcoma-180 [20]): 10 | MST (L1210 [21]): 9 days | Toxicity Survivors (P388 [22]): 10 | Toxicity Survivors (P388 [23]): 10 | MST (L1210 [24]): 9.4 days | T/C (L1210 [25]): 109% | T/C (P388 [26]): 118% | T/C (P388 [27]): 103% | T/C (L1210 [28]): 109%
